These results are taken from article PMC9043816 (RSC Advances, 2021).

Structures are written as SMILES. Where “and” joins values, the source holds several entries; their conditions need not be identical. Equal entries are not always repeated. Where two headings read alike, the source gives them in different places.

Assay [1] deals with human breast carcinoma cell line (MCF-7). As to the kind of experiment: MTS cytotoxicity assay, MCF-7. Format: cell-based. An outline of the steps:
(§1)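 Cells grown in DMEM or RPMI 1640 with 10% FBS and penicillin/streptomycin (37 °C, 5% CO2), seeded at 4000–6000 cells per mL, then after 24 h treated for 48 h with several concentrations (DMSO stock 100 mM). Medium replaced, MTS added for 3 h at 37 °C, A492 read. Inhibition % relative to untreated and blank; IC50 by curve fitting; at least three wells per concentration.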

Assay [2] concerns human hepatoma carcinoma cell lines (HepG2). As to the kind of experiment: MTS cytotoxicity assay, HepG2. Format: cell-based. An outline of the steps:
as §1
Background: Tetrazolium assays rely on reduction of a dye to a coloured formazan, in cell work by metabolically active cells.

Assay [3] deals with human tongue carcinoma cell line (SCC-15). Kind of assay: MTS cytotoxicity assay, SCC-15. Format: cell-based. An outline of the steps:
as §1

The subject of assay [4] is human cervical carcinoma cell line (HeLa). As to the kind of experiment: MTS cytotoxicity assay, HeLa. The assay is classed as cell-based. An outline of the steps: as §1
For assay [5], the system named is p53. Kind of assay: Western blotting, p53 expression in HeLa cells. As to conditions: 25 nM, 50 nM and 100 nM, 48 h. The assay is classed as cell-based, human. An outline of the steps: (§2)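 HeLa cells seeded at 1 × 10^5 cells per mL overnight, then given test compound (25, 50, 100 nM final) for 48 h. Lysed on ice 20 min; protein quantified by BCA. Equal protein run on SDS-PAGE and transferred to PVDF, then blocked in 5% nonfat milk. Primary antibodies (p53, Bcl-2, Bax, GAPDH loading) overnight at 4 °C; peroxidase secondary 2 h; chemiluminescent detection.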

In assay [6] the test system is Bcl-2. As to the kind of experiment: Western blotting, Bcl-2 expression in HeLa cells. The assay is classed as cell-based, human. As to conditions: 25 nM, 50 nM and 100 nM, 48 h. An outline of the steps:
as §2

The subject of assay [7] is Bax. As to the kind of experiment: Western blotting, Bax expression in HeLa cells. Format: cell-based, human. As to conditions: 25 nM, 50 nM and 100 nM, 48 h. An outline of the steps:
as §2
Background: A western blot detects proteins with antibodies after separation by electrophoresis.

Assay [8] relates to HeLa cells. Kind of assay: Wound healing assay. The assay is classed as cell-based, human. As to conditions: serum starved. An outline of the steps: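 HeLa cells seeded at 2.5 × 10^5 cells per mL and grown to about 90% confluence; monolayer scratched with p10 tips, washed twice in PBS. Serum-free medium with test compound (25, 50, 100 nM final) or DMSO for 48 h. Gaps photographed at 0, 24, 48 h (10× magnification); healing rate from change in wound area; three independent experiments.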

The test system of assay [9] is HeLa cells. Kind of assay: 7-AAD/annexin V flow cytometry apoptosis assay. Format: cell-based, human. As to conditions: 100 nM. An outline of the steps:
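HeLa cells seeded at 1 × 10^5 cells per mL, grown overnight, then exposed to test compound (25, 50 or 100 nM final) for 24, 36 or 48 h. Cells were washed in cold PBS, trypsinized, and stained with annexin V-FITC plus 7-AAD for 15 min at room temperature in the dark. Analysed by flow cytometry; apoptotic % = early (annexin V+) plus late (annexin V+/7-AAD+).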

The test system of assay [10] is human umbilical vein endothelial cells (HUVEC). As to the kind of experiment: MTS cytotoxicity assay, HUVEC normal cells. Format: cell-based. As to conditions: read-out: IC50 HUVEC, 48 h treatment. An outline of the steps:
as §1

Assay [11] concerns normal cells, such as HFL, PrEC, HMEC and HUVEC. As to conditions: unless its concentration exceeded 5–10 μM; cited from earlier work.
Assay [12] concerns BT20 cells. As to conditions: 200 mg kg^−1, i.p.; cited from earlier work.
Assay [13] concerns Bel-7402, MCF-7 and MIA-PaCa cells. As to conditions: 250 mg kg^−1, i.p.; cited from earlier work.
The subject of assay [14] is 94 different cancer cell lines. As to conditions: read-out: IC50 values against 94 different cancer cell lines; in vitro; cited from earlier work.
The mark [15] stands for this setting: Homo sapiens, MCF7, 48 h, read-out: IC50 MCF-7, MTS, 48 h treatment.
The mark [16] stands for this setting: Homo sapiens, HepG2, 48 h, read-out: IC50 HepG2, MTS, 48 h treatment.
Where [17] appears, read: Homo sapiens, SCC-15, 48 h, read-out: IC50 SCC-15, MTS, 48 h treatment.
Setting [18] is: Homo sapiens, HeLa, 48 h, read-out: IC50 HeLa, MTS, 48 h treatment.

As usually defined, the IC50 is the concentration that inhibits the measured activity by half.

As for `COc1ccc(C[S+]([O-])c2ccc3ccccc3c2)cc1N` (stereo not shown) [12a, 2-Methoxy-5-((naphthalen-2-ylsulfinyl)methyl)aniline], the IC50 in assay [1] (setting [15]) amounted to 0.681 ± 0.048 µM; in assay [2] (setting [16]), 0.434 ± 0.038 µM; in assay [3] (setting [17]) it was 0.148 ± 0.027 µM; in assay [4] (setting [18]), 0.173 ± 0.031 µM.

For the compound `COc1ccc(CS(=O)(=O)c2ccc3ccccc3c2)cc1N` [12b, 2-Methoxy-5-((naphthalen-2-ylsulfonyl)methyl)aniline], the IC50 in assay [1] (setting [15]) was 0.11 ± 0.014 µM; in assay [2] (setting [16]), 0.043 ± 0.007 µM; in assay [3] (setting [17]) it was 0.028 ± 0.006 µM; in assay [4] (setting [18]) it was 0.03 ± 0.005 µM.

Consider `COc1ccc(C[S+]([O-])c2ccc3cc(Br)ccc3c2)cc1N` (stereo not shown) [12c, 5-(((6-Bromonaphthalen-2-yl)sulfinyl)methyl)-2-methoxyaniline], for which the IC50 in [1] (setting [15]) is 0.858 ± 0.088 µM; in assay [2] (setting [16]), 1.31 ± 0.091 µM; in assay [3] (setting [17]), 0.264 ± 0.027 µM; in assay [4] (setting [18]), 0.092 ± 0.009 µM.

As to `COc1ccc(CS(=O)(=O)c2ccc3cc(Br)ccc3c2)cc1N` [12d, 5-(((6-Bromonaphthalen-2-yl)sulfonyl)methyl)-2-methoxyaniline], the IC50 in assay [1] (setting [15]) came out at 0.095 ± 0.008 µM; in assay [2] (setting [16]), 0.402 ± 0.035 µM; in [3] (setting [17]), 0.078 ± 0.002 µM; in assay [4] (setting [18]), 0.064 ± 0.005 µM.

With `COc1ccc(CSc2ccc3ccccc3c2)cc1N` [12e, 2-Methoxy-5-((naphthalen-2-ylthio)methyl)aniline], the IC50 was found to be 17.5 ± 2.32 µM in [1] (setting [15]), 42.6 ± 3.81 µM in assay [2] (setting [16]), 2.21 ± 0.314 µM in [3] (setting [17]) and 4.06 ± 0.316 µM in assay [4] (setting [18]).

With `COc1ccc(C[S+]([O-])c2ccc3ccccc3c2)cc1NCC(=O)O` (stereo not shown) [15a, (2-Methoxy-5-((naphthalen-2-ylsulfinyl)methyl)phenyl)glycine], the IC50 in assay [1] (setting [15]) was determined as 2.03 ± 0.073 µM; in [2] (setting [16]) it was 5.08 ± 0.318 µM; in assay [3] (setting [17]), 0.722 ± 0.029 µM; in assay [4] (setting [18]) it was 0.23 ± 0.004 µM.

Take `COc1ccc(CS(=O)(=O)c2ccc3ccccc3c2)cc1NCC(=O)O` [15b, (2-Methoxy-5-((naphthalen-2-ylsulfonyl)methyl)phenyl)glycine]: the IC50 in assay [1] (read-out: IC50 MCF-7, MTS, 48 h treatment) worked out at 0.029 ± 0.001 µM; in [2] (read-out: IC50 HepG2, MTS, 48 h treatment), 0.39 ± 0.013 µM; in assay [3] (read-out: IC50 SCC-15, MTS, 48 h treatment) it was 0.015 ± 0.002 µM; in [10], 1.05 ± 0.048 µM; in [4] (read-out: IC50 HeLa, MTS, 48 h treatment), 0.064 ± 0.005 µM. Further, the “levels of the proapoptotic protein p53” value in assay [5] is reported as “increased significantly”. In addition, the “expression of antiapoptotic protein Bcl-2” value in assay [6] is listed as “down-regulation”. For the same compound, the “expression of proapoptotic protein Bax” value in [7] is on record as “up-regulation”. Further, the Wound healing rate in assay [8] (25 nM, 24 h, control 46.4) is 20.0% and 20.0 ± 3.5 %; in assay [8] (25 nM, 48 h, control 70.8) it was 32.0% and 32.0 ± 6.1 %; in [8] (50 nM, 24 h, control 46.4), 13.2 ± 2.2 %; in assay [8] (50 nM, 48 h, control 70.8) it was 15.5 ± 3.4 %; in assay [8] (100 nM, 24 h, control 46.4), 3.9% and 3.9 ± 3.0 %; in assay [8] (100 nM, 48 h, control 70.8), 4.4% and 4.4 ± 2.7 %. Further, the “apoptotic values (early and late apoptotic states)” value came to 9.2% in assay [9] (24 h), 30.2% in [9] (36 h) and 53.2% in [9] (48 h).

Consider `COc1cc(OC)c(/C=C/S(=O)(=O)Cc2ccc(OC)c(NCC(=O)O)c2)c(OC)c1` [Rigosertib, reference compound], for which the IC50 is 0.022 ± 0.003 µM in assay [1] (setting [15]); 0.108 ± 0.017 µM in assay [2] (setting [16]); 0.035 ± 0.003 µM in assay [3] (setting [17]); 0.05 to 0.25 µM in [14]; 0.065 ± 0.005 µM in assay [4] (setting [18]). In addition, the “anti-proliferative effect on normal cells” value in assay [11] was “little or no anti-proliferative effect”. Besides, the “tumor growth in mouse xenograft model” value in [12] is recorded as “remarkably inhibit tumor growth”. Also, the “tumor growth in mouse xenograft models” value in assay [13] was “significantly suppress tumor growth”.
